Test results from ChEMBL document CHEMBL1926565, “Synthesis, antiproliferative activities and telomerase inhibition evaluation of novel asymmetrical 1,2-disubstituted amidoanthraquinone derivatives” (Eur J Med Chem, 2012).
pIC50: −log10 of the molar value. Calls of active or inactive are those of the source. The calls are words filed in the database; no cut-off is given here.

Legend:
SK-MEL-28 = assay: Cytotoxicity against human SK-MEL-28 cells assessed as cellular growth at 10 uM; assay type: functional
Outline: (§1)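 Single-dose screen run by the NCI across its 60-human-tumour-cell-line panel; growth recorded for each cell line.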

SK-MEL-5 = assay: Cytotoxicity against human SK-MEL-5 cells assessed as cellular growth at 10 uM; assay type: functional
UACC-257 = assay: Cytotoxicity against human UACC257 cells assessed as cellular growth at 10 uM; assay type: functional
IGROV-1 = assay: Cytotoxicity against human IGROV1 cells assessed as cellular growth at 10 uM; assay type: functional; outline: as §1
OVCAR-3 = assay: Cytotoxicity against human OVCAR3 cells assessed as cellular growth at 10 uM; assay type: functional; outline: as §1
OVCAR-5 = assay: Cytotoxicity against human OVCAR5 cells assessed as cellular growth at 10 uM; assay type: functional; outline: as §1
OVCAR-8 = assay: Cytotoxicity against human OVCAR8 cells assessed as cellular growth at 10 uM; assay type: functional; outline: as §1
SK-OV-3 = assay: Cytotoxicity against human SKOV3 cells assessed as cellular growth at 10 uM; assay type: functional
A498 = assay: Cytotoxicity against human A498 cells assessed as cellular growth at 10 uM; assay type: functional; outline: as §1
SN12C = assay: Cytotoxicity against human SN12C cells assessed as cellular growth at 10 uM; assay type: functional
UO-31 = assay: Cytotoxicity against human UO31 cells assessed as cellular growth at 10 uM; assay type: functional
CAKI-1 = assay: Cytotoxicity against human Caki1 cells assessed as cellular growth at 10 uM; assay type: functional; outline: as §1
RXF 393 = assay: Cytotoxicity against human RXF393 cells assessed as cellular growth at 10 uM; assay type: functional; outline: as §1
PC-3 [1] = assay: Cytotoxicity against human PC3 cells assessed as cellular growth at 10 uM; assay type: functional; outline: as §1
DU-145 = assay: Cytotoxicity against human DU145 cells assessed as cellular growth at 10 uM; assay type: functional; outline: as §1
MCF7 = assay: Cytotoxicity against human MCF7 cells assessed as cellular growth at 10 uM; assay type: functional; outline: as §1
[2] = Cytotoxicity against human Hs 578T cells assessed as cellular growth at 10 uM; assay type: functional; outline: as §1
BT-549 = assay: Cytotoxicity against human BT549 cells assessed as cellular growth at 10 uM; assay type: functional; outline: as §1
T47D = assay: Cytotoxicity against human T47D cells assessed as cellular growth at 10 uM; assay type: functional
MDA-MB-468 = assay: Cytotoxicity against human MDA-MB-468 cells assessed as cellular growth at 10 uM; assay type: functional; outline: as §1
PC-3 [3] = assay: Cytotoxicity against human PC3 cells after 48 hrs by SRB assay; assay type: functional, cell-based; conditions: PC-3, 48 h
Outline: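 PC-3 cells grown in RPMI1640 with 10% FBS at 37 °C, 5% CO₂. Seeded in medium with 5% FBS; after 24 h, one plate fixed with 10% TCA as T₀. Compound or 0.1% DMSO vehicle added for 48 h, then TCA fixation and 0.4% SRB in 1% acetic acid. Dye solubilized in 10 mM Trizma base, absorbance read at 515 nm. IC50 is the concentration giving 50% reduction of the protein gain in controls.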

CCRF-CEM = assay: Cytotoxicity against human CCRF-CEM cells assessed as cellular growth at 10 uM; assay type: functional; outline: as §1
[4] = molecular target: Telomerase reverse transcriptase (Homo sapiens) (UniProt O14746); assay: Inhibition of telomerase activity in human H1299 cell free extract at 10 uM by modified TRAP assay
Telomerase reverse transcriptase (Homo sapiens), sequence (O14746 whole entry): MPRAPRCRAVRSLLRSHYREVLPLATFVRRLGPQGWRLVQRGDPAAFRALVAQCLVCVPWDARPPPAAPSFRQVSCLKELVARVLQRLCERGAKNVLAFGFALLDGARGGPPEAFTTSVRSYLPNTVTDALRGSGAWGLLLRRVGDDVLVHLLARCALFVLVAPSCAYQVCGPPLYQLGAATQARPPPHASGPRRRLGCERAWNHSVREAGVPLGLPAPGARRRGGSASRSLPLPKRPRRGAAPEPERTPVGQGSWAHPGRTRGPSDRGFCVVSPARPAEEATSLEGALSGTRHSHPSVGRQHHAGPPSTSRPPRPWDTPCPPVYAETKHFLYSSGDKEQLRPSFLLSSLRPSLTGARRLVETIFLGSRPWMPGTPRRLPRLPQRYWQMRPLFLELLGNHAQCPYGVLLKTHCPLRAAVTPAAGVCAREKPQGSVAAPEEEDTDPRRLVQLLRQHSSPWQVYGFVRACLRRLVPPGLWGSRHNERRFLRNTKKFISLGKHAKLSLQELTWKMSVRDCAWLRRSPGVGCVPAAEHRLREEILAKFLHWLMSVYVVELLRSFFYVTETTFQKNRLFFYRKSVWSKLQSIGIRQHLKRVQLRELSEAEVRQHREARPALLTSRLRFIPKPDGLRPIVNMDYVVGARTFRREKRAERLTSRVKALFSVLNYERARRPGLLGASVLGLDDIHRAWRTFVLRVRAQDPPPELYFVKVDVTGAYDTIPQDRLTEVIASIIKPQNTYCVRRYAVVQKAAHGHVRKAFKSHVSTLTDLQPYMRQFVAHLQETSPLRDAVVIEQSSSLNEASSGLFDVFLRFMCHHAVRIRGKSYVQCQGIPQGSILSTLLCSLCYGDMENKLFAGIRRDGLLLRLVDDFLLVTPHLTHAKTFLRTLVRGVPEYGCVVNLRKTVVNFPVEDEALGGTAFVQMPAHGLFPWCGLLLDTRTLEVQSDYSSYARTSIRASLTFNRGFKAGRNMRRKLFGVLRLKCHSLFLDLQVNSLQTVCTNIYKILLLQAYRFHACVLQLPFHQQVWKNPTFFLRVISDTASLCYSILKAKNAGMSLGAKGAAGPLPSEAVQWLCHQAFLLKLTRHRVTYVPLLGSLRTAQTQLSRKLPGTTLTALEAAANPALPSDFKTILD
Outline: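 TRAP assay using total cell lysate from H1299 lung cancer cells as the telomerase source, with protein measured against BSA standards. Compounds tested at 10 µM. Controls were lysate without inhibitor (positive) and RNase A-treated extract without inhibitor (negative).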

SR = assay: Cytotoxicity against human SR cells assessed as cellular growth at 10 uM; assay type: functional
K562 = assay: Cytotoxicity against human K562 cells assessed as cellular growth at 10 uM; assay type: functional; outline: as §1
NCI-H226 = assay: Cytotoxicity against human NCI-H226 cells assessed as cellular growth at 10 uM; assay type: functional; outline: as §1
NCI-H322M = assay: Cytotoxicity against human NCI-H322M cells assessed as cellular growth at 10 uM; assay type: functional; outline: as §1
NCI-H522 = assay: Cytotoxicity against human NCI-H522 cells assessed as cellular growth at 10 uM; assay type: functional; outline: as §1
A549 = assay: Cytotoxicity against human A549 cells assessed as cellular growth at 10 uM; assay type: functional; outline: as §1
HCC 2998 = assay: Cytotoxicity against human HCC2998 cells assessed as cellular growth at 10 uM; assay type: functional; outline: as §1
HCT-116 = assay: Cytotoxicity against human HCT116 cells assessed as cellular growth at 10 uM; assay type: functional; outline: as §1
HCT-15 = assay: Cytotoxicity against human HCT15 cells assessed as cellular growth at 10 uM; assay type: functional; outline: as §1
HT-29 = assay: Cytotoxicity against human HT-29 cells assessed as cellular growth at 10 uM; assay type: functional; outline: as §1
KM12 = assay: Cytotoxicity against human KM12 cells assessed as cellular growth at 10 uM; assay type: functional; outline: as §1
SW-620 = assay: Cytotoxicity against human SW620 cells assessed as cellular growth at 10 uM; assay type: functional
SF-268 = assay: Cytotoxicity against human SF268 cells assessed as cellular growth at 10 uM; assay type: functional; outline: as §1
SF-295 = assay: Cytotoxicity against human SF295 cells assessed as cellular growth at 10 uM; assay type: functional; outline: as §1
SF-539 = assay: Cytotoxicity against human SF539 cells assessed as cellular growth at 10 uM; assay type: functional; outline: as §1
SNB-19 = assay: Cytotoxicity against human SNB19 cells assessed as cellular growth at 10 uM; assay type: functional
SNB-75 = assay: Cytotoxicity against human SNB75 cells assessed as cellular growth at 10 uM; assay type: functional
LOX IMVI = assay: Cytotoxicity against human LOXIMVI cells assessed as cellular growth at 10 uM; assay type: functional; outline: as §1
Malme-3M = assay: Cytotoxicity against human MALME-3M cells assessed as cellular growth at 10 uM; assay type: functional; outline: as §1
M14 = assay: Cytotoxicity against human M14 cells assessed as cellular growth at 10 uM; assay type: functional; outline: as §1
SK-MEL-2 = assay: Cytotoxicity against human SK-MEL-2 cells assessed as cellular growth at 10 uM; assay type: functional; outline: as §1
[5] = Growth of human H1299 cells at 100 uM 48 hrs by MTT assay; conditions: NCI-H1299, 48 h
[6] = Growth of human H1299 cells at 1 uM after 48 hrs by MTT assay; conditions: NCI-H1299, 48 h
[7] = Growth of human H1299 cells at 10 uM after 48 hrs by MTT assay; conditions: NCI-H1299, 48 h
[8] = molecular target: Telomerase reverse transcriptase (Homo sapiens) (UniProt O14746); assay: Residual activity of human TERT in H1299 cells at 10 uM after 24 hrs by SEAP reporter gene assay
NCI/ADR-RES = assay: Cytotoxicity against human NCI/ADR-RES cells assessed as cellular growth at 10 uM; assay type: functional; outline: as §1
MDA-MB-435 = assay: Cytotoxicity against human MDA-MB-435 cells assessed as cellular growth at 10 uM; assay type: functional; outline: as §1

## Cc1ccc(C(=O)Nc2ccc3c(c2NC(=O)c2ccc(C)cc2)C(=O)c2ccccc2C3=O)cc1
SK-MEL-28
  Activity: 99.46%
SK-MEL-5
  Activity: 94.04%
UACC-257
  Activity: 98.46%
IGROV-1
  Activity: 78.71%
OVCAR-3
  Activity: 97.9%
OVCAR-5
  Activity: 110.18%
OVCAR-8
  Activity: 85.43%
SK-OV-3
  Activity: 109.62%
A498
  Activity: 124.08%
SN12C
  Activity: 98.59%
UO-31
  Activity: 66.54%
CAKI-1
  Activity: 94.89%
RXF 393
  Activity: 88.25%
PC-3 [1]
  Activity: 82.91%
DU-145
  Activity: 95.93%
MCF7
  Activity: 71.71%
[2]
  Activity: 105.96%
BT-549
  Activity: 95.39%
T47D
  Activity: 100%
MDA-MB-468
  Activity: 104.17%
PC-3 [3]
  pIC50: 5.50
CCRF-CEM
  Activity: 79.02%
[4]
  inhibition: inactive
SR
  Activity: 87.69%
K562
  Activity: 107.54%
NCI-H226
  Activity: 91.14%
NCI-H322M
  Activity: 97.74%
NCI-H522
  Activity: 72.05%
A549
  Activity: 90.46%
HCC 2998
  Activity: 84.68%
HCT-116
  Activity: 78.55%
HCT-15
  Activity: 102.44%
HT-29
  Activity: 99.39%
KM12
  Activity: 94.21%
SW-620
  Activity: 93.79%
SF-268
  Activity: 98.91%
SF-295
  Activity: 110.81%
SF-539
  Activity: 97.26%
SNB-19
  Activity: 103.91%
SNB-75
  Activity: 102.26%
LOX IMVI
  Activity: 84.41%
Malme-3M
  Activity: 127.16%
M14
  Activity: 91.57%
SK-MEL-2
  Activity: 100.65%
[5]
  growth, % of control at 100 µM: 62%
[6]
  growth, % of control at 1 µM: 100%
[7]
  growth, % of control at 10 µM: 116%
[8]
  residual activity: 97%

## Cc1ccc(C(=O)Nc2c(NC(=O)CN3CCCC3)ccc3c2C(=O)c2ccccc2C3=O)cc1
SK-MEL-28
  Activity: 92.18%
SK-MEL-5
  Activity: 61.74%
UACC-257
  Activity: 92.83%
IGROV-1
  Activity: 106.07%
OVCAR-3
  Activity: 77.82%
OVCAR-5
  Activity: 102.31%
OVCAR-8
  Activity: 65.02%
NCI/ADR-RES
  Activity: 50.86%
SK-OV-3
  Activity: 82.13%
A498
  Activity: 68.12%
SN12C
  Activity: 74.82%
UO-31
  Activity: 69.24%
CAKI-1
  Activity: 55.64%
RXF 393
  Activity: 63.8%
PC-3 [1]
  Activity: 75%
DU-145
  Activity: 91.52%
MCF7
  Activity: 70.79%
[2]
  Activity: 69.39%
BT-549
  Activity: 81.58%
T47D
  Activity: 44.33%
MDA-MB-468
  Activity: 69.27%
PC-3 [3]
  pIC50: 4.76
CCRF-CEM
  Activity: 39.61%
[4]
  inhibition: inactive
K562
  Activity: 40.86%
NCI-H226
  Activity: 90.22%
NCI-H322M
  Activity: 82.5%
NCI-H522
  Activity: 103.02%
A549
  Activity: 84.88%
HCC 2998
  Activity: 84.6%
HCT-116
  Activity: 58.46%
HCT-15
  Activity: 73.22%
HT-29
  Activity: 31.34%
KM12
  Activity: 51.05%
SW-620
  Activity: 82.29%
SF-268
  Activity: 86.17%
SF-295
  Activity: 68.97%
SF-539
  Activity: 81.29%
SNB-19
  Activity: 108.22%
SNB-75
  Activity: 66.03%
LOX IMVI
  Activity: 80.62%
Malme-3M
  Activity: 82.24%
M14
  Activity: 88.01%
MDA-MB-435
  Activity: 79.14%
SK-MEL-2
  Activity: 102.17%
[5]
  growth, % of control at 100 µM: 5%
[6]
  growth, % of control at 1 µM: 88%
[7]
  growth, % of control at 10 µM: 69%
[8]
  residual activity: 59%
